High-throughput results deposited in PubChem BioAssay by several laboratories.
Hits are enriched below; roughly 4.5% of the tested compounds scored in any of these assays.
CHOP inhibitor = CHOP inhibition in unfolded protein response. 220,000 compounds, 3.8% hits. CHO-K1 CHOP-promoter luciferase, tunicamycin-induced, 15-18 h. inhibition, % at 10 µM;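 active = compounds that reduced the stress-induced luciferase reporter signal by more than about 70% of percent inhibition, limit read from the data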
HCV NS3 hel inh = blocks Hepatitis C virus NS3 helicase unwinding; NS3 helicase DNA unwinding, Cy5 molecular beacon fluorescence; inhibition, % at 10.9 µM; 290,000 compounds, 0.56% hits; AID 1800;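 active = inhibition above the mean of all tested compounds plus 3 SD, set per campaign, cut at about 35% in these data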
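System: Hepatitis C virus NS3 helicase domain fragment enzyme | Reagent: Annealed dual-labelled DNA beacon duplex, ATP-started | Compound dosing: 10.9 µM single point, 0.8% DMSO | Incubation: 1 h reaction at 25 °C, ATP-initiated | Technique: Cy5 fluorescence | Evaluation: Percent inhibition from t60/t0 fluorescence ratio | Benchmarks: Low DMSO, high thioflavine S at 110 µM | Replication: Singlicate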
UPR CHOP act = activators of apoptotic arm of unfolded protein response (CHOP) | activation, % at 10 µM | AID 449763 | CHO-CHOP luciferase reporter, UPR activation, luminescence; percent of tunicamycin response over DMSO baseline | 330,000 compounds, 0.34% hits;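 active = at 10 µM dose, activation of 40% or more, normalized to positive control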
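Test system: CHO CHOP reporter cells. Input: 500 CHO-CHOP cells per well. Medium: F12 with 10% FBS. Technique: luciferase luminescence. Measure: percent activation relative to tunicamycin control. Dosing: 10 µM compound, 0.5% DMSO. Timing: 16-18 h cell attachment, then 6 h compound exposure, 37 °C.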
PfM18AAP inh = blocks P. falciparum M18 aspartyl aminopeptidase | recombinant PfM18AAP, H-Glu-NHMec fluorogenic cleavage | 290,000 compounds, 1.2% hits | AID 1822 | inhibition, % at 7.35 µM;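 active = inhibition above the campaign mean inhibition over all tested compounds plus 3 SD, cut at about 28% in these data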
UPR XBP1 act = adaptive UPR (XBP1) activation. 330,000 compounds, 0.33% hits. CHO-XBP1 luciferase reporter, IRE1-XBP1 UPR activation, luminescence; percent of tunicamycin response, DMSO as zero. activation, % at 20 µM. AID 463104;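 active = versus positive control, 20 µM dose yields 30% or more activation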
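Material: IRE1-XBP1 luciferase reporter CHO line / Quantity: one thousand reporter cells per well / Buffer or medium: F12 with 10% serum / Compound: 20 µM single concentration, DMSO 1% / Times: 6 h treatment, 37 °C / Detection: Steady-Glo luciferase glow luminescence, 10 min after reagent addition / Benchmarks: tunicamycin high, DMSO low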
p97 inhibitor = inhibitors of human p97 ATPase | P55072 | recombinant p97 ATPase, Kinase-Glo ATP luminescence, 3 h | inhibition, % at 8 µM | 220,000 compounds, 0.42% hits | AID 1481; in the data active = inhibition above about 15%
Target sequence (P55072 whole entry, looked up): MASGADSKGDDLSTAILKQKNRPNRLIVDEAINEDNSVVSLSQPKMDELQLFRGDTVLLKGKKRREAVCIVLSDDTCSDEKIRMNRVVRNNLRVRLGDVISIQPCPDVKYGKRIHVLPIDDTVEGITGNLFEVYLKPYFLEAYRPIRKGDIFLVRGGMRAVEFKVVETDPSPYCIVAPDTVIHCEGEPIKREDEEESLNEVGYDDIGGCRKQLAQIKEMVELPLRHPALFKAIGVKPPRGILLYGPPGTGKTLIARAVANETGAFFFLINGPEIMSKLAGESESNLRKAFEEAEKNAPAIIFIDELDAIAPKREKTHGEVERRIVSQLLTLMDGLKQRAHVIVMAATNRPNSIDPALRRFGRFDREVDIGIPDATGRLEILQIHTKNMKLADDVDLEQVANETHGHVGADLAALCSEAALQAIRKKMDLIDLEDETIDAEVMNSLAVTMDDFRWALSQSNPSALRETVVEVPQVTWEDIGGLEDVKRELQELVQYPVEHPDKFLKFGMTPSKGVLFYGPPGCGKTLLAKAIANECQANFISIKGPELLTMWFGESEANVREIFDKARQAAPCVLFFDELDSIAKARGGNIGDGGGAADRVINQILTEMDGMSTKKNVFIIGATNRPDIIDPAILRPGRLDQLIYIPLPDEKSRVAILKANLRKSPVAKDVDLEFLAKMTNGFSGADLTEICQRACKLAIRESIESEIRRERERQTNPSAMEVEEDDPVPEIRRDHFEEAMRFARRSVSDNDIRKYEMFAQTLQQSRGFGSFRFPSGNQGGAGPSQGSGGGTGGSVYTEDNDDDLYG
Of the large screens only hits and unclear results are named; the others gave an inactive call.

COc1ccc(Cl)cc1NC(=O)c1ccccc1C	none
COC(=O)c1ccc2c(=O)n(Cc3ccco3)c(SCC(=O)Nc3ccc(C)c(Cl)c3)nc2c1	UPR XBP1 act 38.4
CCOC(=O)c1sc(/N=C/c2ccc(O)cc2O)cc1C	CHOP inhibitor 94
COc1cc(NC(=O)NCCN2CCN(c3ccc(Cl)cc3)CC2)ccc1C	CHOP inhibitor 84
CSc1nc(N)nc2c1ncn2CC(=O)NCCCN1CCCC1=O	none (no result: CHOP inhibitor, HCV NS3 hel inh, PfM18AAP inh, p97 inhibitor)
CCOc1ccc2nc(SCC(=O)Nc3ccc4[nH]c(=O)[nH]c4c3)[nH]c2c1	none (no result: CHOP inhibitor, HCV NS3 hel inh, PfM18AAP inh, p97 inhibitor)
Cc1ccccc1OCc1nc2ccccc2c(=O)n1/N=C/c1cn[nH]c1-c1ccccc1	CHOP inhibitor 85
COc1ccc2oc(C(=O)Nc3cccc(S(=O)(=O)N4CCOCC4)c3)c(C)c2c1	none (no result: CHOP inhibitor, HCV NS3 hel inh, PfM18AAP inh, p97 inhibitor)
CCCSc1ccc2nc(-c3ccccc3)cn2c1	CHOP inhibitor 86
O=C(c1cc2nc(-c3ccc(F)cc3)cc(C(F)(F)F)n2n1)N1CCCCC1c1cccnc1 (configuration not stated)	CHOP inhibitor 72.9
CC[C@H](CO)Nc1nc(Nc2cccc(Cl)c2)c2ncn(C(C)C)c2n1	CHOP inhibitor 83 (no result: HCV NS3 hel inh, PfM18AAP inh, p97 inhibitor)
C=CCn1c(SCC(=O)N(CC)C2CCS(=O)(=O)C2)nc2cc(C(=O)O)ccc2c1=O (configuration not stated)	none (no result: CHOP inhibitor, HCV NS3 hel inh, PfM18AAP inh, p97 inhibitor)
CC(Nc1cccc2ccccc12)C(=O)N/N=C/c1ccc([N+](=O)[O-])cc1 (configuration not stated)	CHOP inhibitor 82
CC(=O)Nc1ccc(NC(=O)c2cc([N+](=O)[O-])cc([N+](=O)[O-])c2)cc1	none (no result: CHOP inhibitor, p97 inhibitor)
Clc1cc(Br)ccc1OCCOCCOc1cccc2cccnc12	CHOP inhibitor 71
Cc1ccc2[nH]c3c(N4CCc5ccccc5C4)ncnc3c2c1	CHOP inhibitor 74
O=C(C#Cc1ccccc1)c1ccc([N+](=O)[O-])cc1	CHOP inhibitor 111
O=C(Nc1ccc(Br)cc1)C(c1ccccc1)c1ccccc1	CHOP inhibitor 83
Cc1ccc2occ(C3N[C@H](C(=O)O)CS3)c(=O)c2c1 (some centres not stated)	none
c1ccc(-c2nnc(CN3CCC4(CC3)OCCO4)o2)cc1	none
Cc1cccc(NC(=O)c2cc(NC(=O)C3CCCCC3C(=O)O)ccc2N2CCCCC2)c1 (configuration not stated)	CHOP inhibitor 77.3
C/C(O)=C(/C=NCC(=O)O)C(=O)Nc1nccs1	none
O=C(CC1SC(=Nc2ccc(OC(F)F)cc2)N(CCN2CCOCC2)C1=O)Nc1ccc(F)cc1F (configuration not stated)	none
CCCCC(=O)Nc1nnc(SCC(=O)NCC2CCCO2)s1 (configuration not stated)	none (no result: CHOP inhibitor, HCV NS3 hel inh, PfM18AAP inh, p97 inhibitor)
CCCCCCCCNC(=O)/C(C#N)=C/c1ccc(SC)cc1	CHOP inhibitor 93.1
COc1cccc(NCc2cc3c(C(C)(C)C)nn(-c4ccccc4)c3[nH]c2=O)c1	CHOP inhibitor 71
COc1ccc([C@H]2CC(=O)c3c(O)cc(O)cc3O2)cc1O	none
COc1ccccc1NC1=C(NC(C)=O)C(=O)c2ccccc2C1=O	none (no result: UPR CHOP act, UPR XBP1 act)
CCOC(=O)C1CCN(c2nc(C)nc3c2oc2ccccc23)CC1	CHOP inhibitor 74.7 (no result: HCV NS3 hel inh, PfM18AAP inh, p97 inhibitor)
NC(=O)c1ccsc1NC(=O)COC(=O)c1ccccc1NCc1ccco1	CHOP inhibitor 95.6
O=C(Cn1cncc1-c1ccc([N+](=O)[O-])cc1)Nc1cccc2ccccc12	CHOP inhibitor 92 (no result: UPR CHOP act, UPR XBP1 act)
CCCCC(NC(=O)c1ccc(C#N)cc1)C(=O)NCCC (configuration not stated)	none (no result: CHOP inhibitor, HCV NS3 hel inh, PfM18AAP inh, p97 inhibitor)
COc1cc(CNC2CCCC2)cc(Cl)c1OCc1ccccc1F	CHOP inhibitor 78.7
CCc1nc2sc3ccccc3c(=O)c2c(=O)n1CCOC	none
Cc1ccc(S(=O)(=O)Cc2ccc(C(=O)N3CCN(c4cccc(C)c4C)CC3)o2)cc1	none (no result: CHOP inhibitor, p97 inhibitor)
CCC(C)OC(=O)C1=C(C)NC(=O)CC1c1ccccc1OC (configuration not stated)	none
CC(C)CSc1nc2c(c(=O)[nH]c(=O)n2C)n1CC(O)COc1cccc2ccccc12 (configuration not stated)	CHOP inhibitor 80 (no result: UPR CHOP act, UPR XBP1 act)
O=[N+]([O-])c1ccc(O)c(/C=N/Nc2ccc(Cl)nn2)c1	CHOP inhibitor 75.1
COc1ccc(S(=O)(=O)N2CCCC(C(=O)NCC3CCCO3)C2)cc1OC (configuration not stated)	none (no result: CHOP inhibitor, p97 inhibitor)
CCC(=O)N1CCN(c2ccc(NC(=S)NC(=O)c3cc4ccccc4o3)cc2)CC1	none (no result: CHOP inhibitor, p97 inhibitor)
Cc1c(N=Nc2c(-c3ccc([N+](=O)[O-])cc3)[nH]n(C(N)=S)c2=O)cccc1[N+](=O)[O-]	CHOP inhibitor 106.3 (no result: UPR CHOP act, UPR XBP1 act)
COc1ccc(OCC(O)CN(CCO)CC(O)Cn2ccc3ccccc32)cc1 (configuration not stated)	none
CC(=O)Nc1sc(C)c(C)c1C(=O)OC(C)C	none
O=C(Nc1ccc([N+](=O)[O-])cc1)Nc1ccc(N2CCOCC2)c2nonc12	CHOP inhibitor 76.4
O=C(CCc1ccccc1)NC1(Cc2ccccc2)CCN(CCCc2ccccc2)C1=O (configuration not stated)	none (no result: CHOP inhibitor, HCV NS3 hel inh, PfM18AAP inh, p97 inhibitor)
COn1c(-c2ccc(Cl)cc2)nc2ccc(Cl)cc21	CHOP inhibitor 74.1
Cc1cccc(NC(=O)c2nc[nH]c2C(=O)NCC(=O)OC(C)(C)C)c1	none (no result: HCV NS3 hel inh, PfM18AAP inh, p97 inhibitor)
COc1cccc(-c2ccc(NC(=O)C3CCCN(CCCn4nc(C)cc4C)C3)cc2)c1 (configuration not stated)	none (no result: CHOP inhibitor, p97 inhibitor)
CCCCC1(Cc2ccc([N+](=O)[O-])cc2)C(=O)N(c2ccccc2)N(c2ccccc2)C1=O	CHOP inhibitor 77
COc1ccccc1-c1nnc(NC(=O)c2ccc(S(=O)(=O)N(C)C)cc2)o1	CHOP inhibitor 85.3
O=C(Nc1ccnn1C1CCN(C(=O)Cc2cccc(Cl)c2)CC1)C1CC1	none (no result: CHOP inhibitor, p97 inhibitor)
COc1cccc(OCC(O)CN2CCN(C(c3ccccc3)c3ccccc3)CC2)c1 (configuration not stated)	none (no result: CHOP inhibitor, HCV NS3 hel inh, PfM18AAP inh, p97 inhibitor)
COc1ccc2[nH]c3c(=O)n(N)c(=O)[nH]c3c2c1	none (no result: CHOP inhibitor, p97 inhibitor)
c1ccc2c(c1)ncn2CCCCOc1ccc2c(c1)CCC2	CHOP inhibitor 70
N#Cc1cc2cc3c(cc2nc1SCC(=O)OC1CCCCC1)OCO3	CHOP inhibitor 79
CCOC(=O)Cn1nnc(-c2ccc(OCC(C)C)cc2)n1	CHOP inhibitor 70.5
COc1cc(/C=N/n2nnnc2N)ccc1OCc1c(C)no[n+]1[O-]	none
O=C(c1cc2ccccc2o1)N1CCN(c2ccccc2Cl)CC1	CHOP inhibitor 81.9
